Activity calls are given as the source filed them. The rule behind the calls is not given here.
Columns and labels:
[1] = tested on: Hepatocyte; test: Cytotoxicity against hyperoxaluric-primary hepatocyte isolated from Hoga1-knockdown PH3 C57BL/6 mouse assessed as cell death at 10 uM by MTS assay; format: toxicity, cell-based; conditions: hepatocytes, Hoga1-knockdown PH3, 10 µM
Outline: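 Primary hepatocytes from Agxt1-/- (PH1, 5 mM glycolate), Grhpr-/- (PH2, 10 mM glycolate) or Hoga1-/- (PH3, 10 mM hydroxyproline) mice, incubated with inhibitor at 10 μM; viability followed through the oxalate assay by MTS tetrazolium method.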

[2] = target: L-lactate dehydrogenase A chain (Homo sapiens, UniProt P00338); test: Non-competitive inhibition of human recombinant LDHA assessed as decrease in Vmax with no effect on Km using pyruvate as substrate upto 20 uM
[3] = tested on: Hepatocyte; test: Inhibition of GO/LDHA in hyperoxaluric-primary hepatocyte isolated from Hoga1-knockdown PH3 C57BL/6 mouse assessed as relative oxalate output at 10 uM measured at 48 hrs in the presence of hydroxyproline relative to control; format: cell-based
Outline: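 Hoga1-/- mouse primary hepatocytes challenged with 10 mM hydroxyproline, inhibitor 10 μM; extracellular oxalate measured by colorimetric kit 24 and 48 h after dosing, given as ratio to oxalate without inhibitor; negative values are below detection limit; mean of three/four replicates ± SD.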

[4] = target: T1, 2-Hydroxyacid oxidase 1 (Homo sapiens) (UniProt Q9UJM8); test: Non-competitive mixed inhibition of N-terminal His-tagged human recombinant glycolate oxidase expressed in Escherichia coli BL21 (DE3) cells assessed as decrease in Vmax with increase in apparent Km using glycolate as substrate upto 60 microM
T1 sequence (whole entry): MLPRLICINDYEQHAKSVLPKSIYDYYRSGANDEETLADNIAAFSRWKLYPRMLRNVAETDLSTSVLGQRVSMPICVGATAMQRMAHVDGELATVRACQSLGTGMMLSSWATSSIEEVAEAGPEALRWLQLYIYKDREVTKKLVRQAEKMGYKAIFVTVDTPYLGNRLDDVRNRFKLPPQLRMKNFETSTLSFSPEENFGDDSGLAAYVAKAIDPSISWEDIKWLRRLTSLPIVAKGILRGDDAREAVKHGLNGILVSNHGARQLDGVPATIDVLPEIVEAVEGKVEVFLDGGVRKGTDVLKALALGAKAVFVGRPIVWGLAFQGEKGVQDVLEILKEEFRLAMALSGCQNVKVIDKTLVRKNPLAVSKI

[5] = target: L-lactate dehydrogenase B chain (Homo sapiens, UniProt P07195); test: Inhibition of human recombinant LDHB using pyruvate as substrate preincubated for 10 mins followed by substrate addition and measured every 60 sec for 10 mins in the presence of NADH by fluorescence assay
[6] = target: T2, 2-Hydroxyacid oxidase 1 (Homo sapiens, UniProt Q9UJM8); test: Inhibition of N-terminal His-tagged human recombinant glycolate oxidase expressed in Escherichia coli BL21 (DE3) cells using glycolate as substrate preincubated for 10 mins followed by substrate addition and measured after 10 mins by Amplex red and horseradish peroxidase based fluorescence assay
T2 sequence (Q9UJM8 whole entry): T1 sequence (whole entry)

[7] = target: T1, 2-Hydroxyacid oxidase 1 (Homo sapiens); test: (§1) Reversible inhibition of N-terminal His-tagged human recombinant glycolate oxidase expressed in Escherichia coli BL21 (DE3) cells assessed as enzyme recovery using glycolate as substrate at 100 times of IC50 concentration preincubated for 30 mins followed by substrate addition and measured every 60 sec for 15 mins by jump-dilution based Amplex red and horseradish peroxidase fluorescence assay; conditions: time 45.0 min
[8] = tested on: Hepatocyte; test: Inhibition of GO/LDHA in hyperoxaluric-primary hepatocyte isolated from Grhpr-knockdown PH2 C57BL/6 mouse assessed as relative oxalate output at 10 uM measured at 48 hrs in the presence of glycolate relative to control; format: cell-based
Outline: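 Grhpr-/- mouse primary hepatocytes cultured with 10 mM glycolate, inhibitor at 10 μM; extracellular oxalate determined colorimetrically at 24 and 48 h post-treatment, expressed relative to untreated medium (RO); negative RO means below detection limit; three/four replicates, mean ± SD.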

[9] = organism: Homo sapiens; test: Ratio of Ki for Non-competitive inhibition of human recombinant LDHB to Ki for non-competitive inhibition of human recombinant LDHA
[10] = target: T1, 2-Hydroxyacid oxidase 1 (Homo sapiens); test: as §1, with “10” for “100”; conditions: time 45.0 min

L-lactate dehydrogenase B chain, sequence (P07195 whole entry): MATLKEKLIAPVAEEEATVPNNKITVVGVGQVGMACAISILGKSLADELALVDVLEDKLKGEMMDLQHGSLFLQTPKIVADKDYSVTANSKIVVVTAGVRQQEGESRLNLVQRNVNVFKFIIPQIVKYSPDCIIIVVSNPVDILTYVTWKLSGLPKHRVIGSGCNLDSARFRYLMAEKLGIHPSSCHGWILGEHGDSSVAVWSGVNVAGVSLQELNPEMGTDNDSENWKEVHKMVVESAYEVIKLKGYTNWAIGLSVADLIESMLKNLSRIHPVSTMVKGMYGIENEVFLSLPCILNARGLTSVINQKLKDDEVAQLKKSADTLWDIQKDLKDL

inhibition [2]: Active | inhibition [4]: Active | IC50 [5]: 200 nM | IC50 [6]: 1500 nM | inhibition [7]: Active | Ratio [9]: 8 | inhibition [10]: Active
Structure (SMILES): N.N.O=C(O)c1cc(-c2ccc(CN(Cc3ccccc3)Cc3ccc(-c4ccc(O)c(C(=O)O)c4)o3)o2)ccc1O
Activity [1]: Non-Toxic | fold change (FC) [3]: 0.47 | fold change (FC) [8]: 0.76
